Test results reported in ChEMBL document CHEMBL1156051, “Synthesis and evaluation of lysophosphatidylserine analogues as inducers of mast cell degranulation. Potent activities of lysophosphatidylthreonine and its 2-deoxy derivative” (J Med Chem, 2009).
Calls of active or inactive are those of the source. No cut-off for these calls is given here.

How the values were obtained:
Mast cell [1] = test: Induction of Wistar rat peritoneal mast cell degradation assessed as concanavalin A-induced histamine release at 0.01 to 10 uM after 15 mins fluorometric assay; assay type: functional, cell-based
Procedure, shortened: (§1)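 Peritoneal mast cells at 5 × 10^4/mL in HEPES-buffered Tyrode stimulated with analogue plus 100 μg/mL concanavalin A for 15 min at 37 C. Supernatant histamine measured fluorometrically and expressed as percent of total cell histamine. Means ± SE of three independent experiments.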

Mast cell [2] = test: Induction of Wistar rat peritoneal mast cell degradation assessed as concanavalin A-induced histamine release after 15 mins fluorometric assay; assay type: functional, cell-based; settings: 0.25 h; procedure, shortened: as §1
Mast cell [3] = test: Induction of C57BL/6 mouse peritoneal mast cell degradation assessed as concanavalin A-induced histamine release at 0.01 to 10 uM after 15 mins fluorometric assay; assay type: functional, cell-based
Procedure, shortened: (§2)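 Peritoneal mast cells at 5 × 10^4/mL in HEPES-buffered Tyrode stimulated with analogue plus 10 μg/mL concanavalin A for 15 min at 37 C. Supernatant histamine measured fluorometrically and expressed as percent of total cell histamine. Means ± SE of three independent experiments.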

Mus musculus [4] = test: Effect on hypothermic effect in iv dosed C57BL/6 mouse assessed as reduction in rectal temperature measured every 5 to 10 mins for 60 mins; assay type: functional, organism-based
Procedure, shortened: (§3)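 Analogue suspended in PBS with 0.1% BSA and given intravenously; rectal temperature read with a rectal probe every 5 or 10 min for 60 min. Means ± SE of three independent experiments.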

Rattus norvegicus = test: Effect on hypothermic effect in iv dosed Wistar rat assessed as reduction in rectal temperature measured every 5 to 10 mins for 60 mins; assay type: functional, organism-based; procedure, shortened: as §3
Mast cell [5] = test: Induction of C57BL/6 mouse peritoneal mast cell degradation assessed as concanavalin A-induced histamine release after 15 mins fluorometric assay; assay type: functional, cell-based; settings: C57BL/6, Mast cell, 0.25 h; procedure, shortened: as §2
Mus musculus [6] = test: Effect on hypothermic effect in mast cell-deficient WBB6F1 mouse assessed as reduction in rectal temperature at 10 ug, iv measured every 5 to 10 mins for 60 mins; assay type: functional, organism-based
Procedure, shortened: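 W/Wv mast cell-deficient mice, with C57BL/6 as comparison, were given 10 μg iv in PBS containing 0.1% BSA. Rectal temperature was monitored every 5 or 10 min for 60 min. Three independent experiments.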

Mus musculus [7] = test: Increase in plasma histamine level in iv dosed C57BL/6 mouse after 2 mins by EIA; assay type: functional, organism-based
Procedure, shortened: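 Mice injected i.v. with analogue in PBS with 0.1% BSA; blood taken 2 min after injection and plasma histamine measured by enzyme immunoassay. Means ± SE of three independent experiments.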

[8] = Cytotoxicity against concanavalin A-stimulated Wistar rat peritoneal mast cells assessed as LDH release at 50 uM; assay type: cell-based

| Compound | EC50 (Mast cell [2]) [µM] | EC50 (Mast cell [5]) [µM] | Activity (Mast cell [1]) | Activity (Mast cell [3]) | also measured |
| --- | --- | --- | --- | --- | --- |
| CCCCCCCCCCCCCCCCCC(=O)OC[C@@H](O)COP(=O)(O)O[C@@H]1CCN[C@H]1C(=O)O | > 10 | – | inactive | inactive | – |
| CCCCCCCCCCCCCCCCCC(=O)N(C)C[C@@H](O)COP(=O)(O)OC[C@H](N)C(=O)O | 10 | – | inactive | inactive | – |
| CCCCCCCCCCCCCCCCCC(=O)OC[C@H](O)COP(=O)(O)OC[C@H](N)C(=O)O | 1 | 0.07 | – | – | – |
| CCCCCCCCCCCC(=O)OC[C@@H](O)COP(=O)([O-])OCC[N+](C)(C)C [LYSOPHOSPHATIDYLCHOLINE] | – | – | – | – | Activity [8]: Toxic |
| CCCCCCCCCCCCCCCCCC(=O)OC[C@@H](O)COP(=O)(O)OC[C@H](N)C(=O)OC | > 10 | – | inactive | inactive | – |
| CCCCCCCCCCCCCCCCCC(=O)OC[C@@H](COP(=O)(O)OC[C@H](N)C(=O)O)OC | 5 | – | – | – | – |

Continued, in another order:

| EC50 (Mast cell [2]) [µM] | EC50 (Mast cell [5]) [µM] | Compound | Activity (Mast cell [1]) | Activity (Mast cell [3]) | also measured |
| --- | --- | --- | --- | --- | --- |
| 2 | 0.2 | CCCCCCCCCCCCCCCCCC(=O)OC[C@@H](O)COP(=O)(O)O[C@@H](C)[C@H](N)C(=O)O | – | – | Activity (Mus musculus [4]): inactive; Activity (Rattus norvegicus): inactive |
| 0.1 | 0.007 | CCCCCCCCCCCCCCCCCC(=O)OCCCOP(=O)(O)O[C@H](C)[C@H](N)C(=O)O | Active | Active | Activity (Mus musculus [6]): inactive; Activity (Mus musculus [4]): Active; Activity (Mus musculus [7]): Active |
| 5 | – | CCCCCCCCCCCCCCCCCC(=O)NC[C@@H](O)COP(=O)(O)OC[C@H](N)C(=O)O | inactive | inactive | – |
| 2 | – | CCCCCCCCCCCCCCCCCC(=O)OC[C@H](COP(=O)(O)OC[C@H](N)C(=O)O)OC | – | – | – |
| 0.5 | 0.04 | CCCCCCCCCCCCCCCCCC(=O)OCCCOP(=O)(O)OC[C@H](N)C(=O)O | – | – | – |
| 0.06 | – | CCCCCCCCCCCCCCCC(=O)OCCCOP(=O)(O)O[C@H](C)[C@H](N)C(=O)O | Active | Active | – |
